# Assay results from different studies.
# Protocols differ between the studies behind these lines.
# Target: Misshapen-like kinase 1 (MINK1, Homo sapiens, UniProt Q8N4C8)
Structure (SMILES),read-out,mode,method,concentration,measurement,value
Nc1ncc(-c2nc(N3CCOCC3)nc(N3CCOCC3)n2)c(C(F)F)n1,binding,,competition with immobilised ligand,10 µM,remaining binding,66%
Cn1cncc1[C@@](O)(COc1ccc(C#N)cc1-c1ccc(OC(F)(F)F)cc1)c1ccc(C#N)cc1,cell-free assay,,competition with immobilised ligand,1 µM,remaining binding,100%
CC(C)(C)c1cc(C=C(C#N)C#N)cc(Br)c1O,enzyme activity,inhibitor,,0.5 µM,remaining activity,111%
C#Cc1n[nH]c2c(-c3cn([C@@H](C)c4ccccc4)c(=O)[nH]c3=O)cc(F)cc12,enzyme activity,inhibitor,,0.1 µM,inhibition,2%
N#CC1(c2ccccn2)CCN(Cc2cc(C(=O)O)c(=O)n3ccccc23)CC1,cell-free assay,,competition with immobilised ligand,1 µM,remaining binding,92%
Cn1cc(-c2cc(F)cc(N3CCn4c(cc5c4CCCC5)C3=O)c2CO)cc(Nc2ccc(N3CCN(C4COC4)CC3)cn2)c1=O,enzyme activity,inhibitor,,0.1 µM,inhibition,12%
C#Cc1n[nH]c2c(-c3cn([C@@H](C)c4ccccn4)c(=O)[nH]c3=O)cc(F)cc12,enzyme activity,inhibitor,,0.1 µM,inhibition,5.6%
Cn1cc(-c2cccc(N3CCc4c(sc5c4CC(C)(C)C5)C3=O)c2CO)cc(Nc2ccncn2)c1=O,enzyme activity,inhibitor,,1 µM,inhibition,11%
O=c1[nH]c2ccccc2n1C1CCN(Cc2ccc(-c3[nH]c4cc5ncnc5cc4nc3-c3ccccc3)cc2)CC1,cell-free assay,,,0.5 µM,remaining signal,103%
Cc1nn(C)cc1-c1nc2c(N3CCN(Cc4ccc(Cl)cc4)CC3)c(Cl)cnc2[nH]1,binding,,competition with immobilised ligand,1 µM,remaining binding,84%
